Source: PubChem BioAssay
This is a sample that favours compounds with a hit; in the whole collection about 5.8% have one here.
WT yeast gro inh = growth inhibition of WT yeast, mitochondrial fusion screen; mitochondrial fusion phenotypic screen, WT strain; inhibition, % at 10 µM; 190,000 tested, 2.1% active; AID 1362; in the data active = inhibition above about 58%; tested in S. cerevisiae
14-3-3 Bad inh = disrupts binding of bovine 14-3-3 zeta to phospho-Bad peptide; P63103; inhibition, % at 21.7 µM; TR-FRET 14-3-3zeta/Dy647-pBad peptide displacement, 1 h; AID 781; 220,000 tested, 0.71% active;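 active = inhibition above about 70%, limit read from the data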;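 note: 0% = full 14-3-3 plus peptide FRET controls and 100% = background without 14-3-3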
Target sequence (P63103 whole entry, looked up): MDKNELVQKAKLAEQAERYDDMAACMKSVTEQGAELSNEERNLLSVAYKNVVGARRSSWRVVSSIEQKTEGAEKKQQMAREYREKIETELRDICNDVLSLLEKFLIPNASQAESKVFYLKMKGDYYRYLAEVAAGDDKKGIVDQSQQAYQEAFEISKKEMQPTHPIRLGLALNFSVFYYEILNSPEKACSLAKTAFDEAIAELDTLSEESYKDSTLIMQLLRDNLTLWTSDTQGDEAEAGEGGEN
ROMK primary = modulators of human ROMK potassium channel; Tet-inducible ROMK, thallium flux fluorescence; actives lie on both sides; AID 1918; B-score at 10 µM; 130,000 tested, 2% active;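 active = signal ratio slope over the read window, or its plate-corrected B-score, at least 3 SD from the plate mean, either direction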;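 note: B-score of the F/F0 ratio slope over 7 to 12 s after thallium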
p47phox inh = p47phox (human) inhibition. 220,000 tested, 0.53% active. inhibition, % at 24.7 µM. p47phox/p22phox peptide binding, fluorescence polarization, 2 h. P14598;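 active = inhibition above about 30%, limit read from the data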;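 note: 0% = p47phox with labelled peptide and 100% = labelled peptide alone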
Target sequence (P14598 whole entry, looked up): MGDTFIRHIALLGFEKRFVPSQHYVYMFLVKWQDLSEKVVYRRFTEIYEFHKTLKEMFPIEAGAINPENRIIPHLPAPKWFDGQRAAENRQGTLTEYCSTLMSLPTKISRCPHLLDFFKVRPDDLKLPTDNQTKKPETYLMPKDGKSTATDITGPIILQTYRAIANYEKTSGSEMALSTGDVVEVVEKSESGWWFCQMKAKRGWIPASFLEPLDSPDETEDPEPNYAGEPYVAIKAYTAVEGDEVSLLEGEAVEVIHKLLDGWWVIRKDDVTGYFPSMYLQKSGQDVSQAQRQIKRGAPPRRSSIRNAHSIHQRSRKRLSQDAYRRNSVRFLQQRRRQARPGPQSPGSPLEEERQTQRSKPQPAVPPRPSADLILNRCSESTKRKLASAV
KCC2 mod = modulators of human KCC2 chloride dependent transport; AID 1456; KCC2 cells, thallium flux FluoZin-2 fluorescence; 190,000 tested, 2.2% active; Q9H2X9; B-score of Tl+ flux slope (higher = more flux/activation; lower = inhibition) at 10 µM;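 active = thallium flux slope and its plate-corrected score both differing from the plate sample mean at a set confidence after two filtering rounds, in either direction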;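 note: slope of fluorescence scaled to starting intensity during 10 to 20 s after thallium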
RBBP9 inhibitor = inhibitors of human serine hydrolase RBBP9; O75884; 220,000 tested, 0.2% active; recombinant RBBP9, FP-Rh probe fluorescence polarization; AID 1515; inhibition, % at 7.94 µM;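 active = inhibition above the campaign mean of all tested compounds plus 3 SD, cut at about 14% in these data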;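 note: plate controls were DMSO wells with RBBP9 for no effect and wells lacking RBBP9 protein for full effect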
Target sequence (O75884 whole entry, looked up): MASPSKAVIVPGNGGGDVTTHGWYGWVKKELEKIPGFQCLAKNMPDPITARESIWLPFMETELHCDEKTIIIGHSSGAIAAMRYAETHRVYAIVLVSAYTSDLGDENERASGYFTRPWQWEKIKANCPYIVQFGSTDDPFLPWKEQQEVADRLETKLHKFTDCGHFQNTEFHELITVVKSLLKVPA
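Measured by – fluorescence polarization · Test system – RBBP9 protein · Input – 2.5 µM RBBP9 dispensing solution, before mixing · Measure – percent inhibition from mP, scaled between DMSO and no-protein wells · Benchmarks – DMSO-treated enzyme wells and wells lacking RBBP9 · Times – preincubation 30 min plus labeling 45 min at 25 °C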
KCC2 secondary = KCC2 (human) modulation, secondary assay. HEK293-KCC2, thallium flux, FluoZin2 fluorescence; hits give high values. shares compounds with KCC2 mod. normalised thallium flux (F/F0 slope) at 10 µM. 3,700 tested, 15% active;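 active = thallium flux slope above the same plate's solvent-only control mean plus 3 SD; inconclusive = the two replicate wells disagree; inactive = no significant difference from solvent-only control wells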
KCC2 bumet counter = thallium flux despite bumetanide block in KCC2 cells, secondary assay 3; HEK293-KCC2 + bumetanide/ouabain, thallium flux FluoZin2; hits give high values; AID 1714; shares compounds with KCC2 mod; normalized thallium flux at 10 µM; 3,700 tested, 49% active;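 active = thallium entry rate above the same plate's blocked-transporter control wells by more than 3 SD; inconclusive = the two repeat wells disagree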;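 note: raw slope of fluorescence over initial fluorescence between 10 and 20 s after thallium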
KCC2 sec2 = KCC2 (human) modulation, second secondary assay | HEK293-KCC2, thallium flux FluoZin2 fluorescence; actives lie on both sides; F/F0 rise rate, 10–20 s post-thallium | 3,700 tested, 23% active | shares compounds with KCC2 mod | normalized thallium flux at 10 µM;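 active = thallium flux slope more than 3 SD above or below the plate's solvent-only control mean, mostly below; inconclusive = the two repeat wells disagreed; inactive = no significant shift from solvent-only controls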;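 note: raw slope with 0.1% DMSO as baseline and bumetanide as block control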
HEK293 Tl flux = acts in parental HEK cells, KCC2 counter-screen; 3,700 tested, 46% active; thallium flux rate (normalised fluorescence) at 10 µM; AID 1716; HEK293 parental cells, thallium flux FluoZin2, ouabain; baseline-ratio fluorescence slope, 10–20 s after thallium; shares compounds with KCC2 mod;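 active = thallium flux rate significantly above the same plate's solvent-only control wells, beyond their mean plus 3 SD; inconclusive = the two replicate wells gave conflicting results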
KCC2 ouabain = confirmation of human KCC2 modulators with ouabain | shares compounds with KCC2 mod | HEK293-KCC2, thallium flux FluoZin2 fluorescence; bidirectional: low = inhibitor, high = activator | raw Tl+ flux slope (below DMSO = inhibition, above = activation) at 10 µM | 3,700 tested, 48% active | AID 1717;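 active = thallium flux slope beyond 3 SD from same-plate DMSO control mean in most replicates, usually higher, sometimes lower; inconclusive = repeat tests gave conflicting results; inactive = no significant difference from controls in most replicates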;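 note: slope of initial-normalized fluorescence between seconds 10 and 20 after thallium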
HEK293 Tl flux2 = acts in parental HEK cells, second KCC2 counter-screen; shares compounds with KCC2 mod; HEK293 parental, thallium flux FluoZin-2 fluorescence slope; thallium flux slope at 10 µM; 3,700 tested, 33% active; AID 1718;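 active = thallium flux slope above the same plate's solvent-control mean plus 3 SD in both duplicate wells; inconclusive = duplicate wells that disagreed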;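 note: run without ouabain in cells lacking the KCC2 cotransporter; slope of fluorescence scaled to its starting value between 10 and 20 s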
RBBP9 confirm = confirmation of human RBBP9 inhibitors. inhibition, % at 7.94 µM. AID 1537. shares compounds with RBBP9 inhibitor. 410 tested, 36% active. recombinant RBBP9, FP-Rh probe fluorescence polarization;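 active = inhibition above the hit cutoff derived for the primary screen, cut at about 15% in these data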;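 note: 0% = RBBP9 with DMSO and 100% = wells lacking RBBP9 protein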
ROMK hit retest = human ROMK channel modulation, retest confirmation; shares compounds with ROMK primary; ROMK thallium flux, fluorescence ratio; hits give low values; normalized thallium flux (F/F0 slope) at 10 µM; 3,000 tested, 54% active;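 active = Flux at 10 µM at least 3 SD below or above vehicle control mean in one or both replicates; inconclusive = no clear call, values can overlap the other calls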
* marks the source's active call; other numbers are inactive results; ? = inconclusive; . = no result shown.

SMILES	WT yeast gro inh	14-3-3 Bad inh	ROMK primary	p47phox inh	KCC2 mod	RBBP9 inhibitor	RBBP9 confirm	others
Cc1ccccc1/C=N/Nc1nc2ccccc2c(=O)n1O	.	-5	1	-7	2	-9	.
COc1ccc(S(=O)NC2CCCCC2)c(OC)c1C (stereo not drawn)	-32	3	.	-7	-0.12	-6	.	ROMK hit retest=0.075
CCc1oc2ccccc2c1C(=O)c1cc(Br)c(O)c(Br)c1	85*	8	4.6*	-21	-1.6	-6	.	KCC2 secondary=0.0067;KCC2 bumet counter=0.019*;KCC2 sec2=0.022*;HEK293 Tl flux=0.011*;KCC2 ouabain=?;HEK293 Tl flux2=?;ROMK hit retest=0.15*
COC(=O)Cn1c2ccc(OC)cc2c2nc(C)sc21	.	-14	.	-6	1.5	-1	.
COc1cc(C(=O)Nc2ccc3oc(-c4cccnc4)nc3c2)cc(OC)c1OC	-6	-2	-0.76	5	-1.7	-7	.	ROMK hit retest=0.079
COc1ccc(OC)c2c1C(=O)C(Cl)=C(Cl)C2=O	.	7	.	90*	-2.5	79*	81*
COc1ccc([N+](=O)[O-])cc1NCc1ccccc1	30	-5	.	-10	-3.8*	-1	.	KCC2 secondary=0.0066;KCC2 bumet counter=0.0041;KCC2 sec2=0.029;HEK293 Tl flux=0.0053*;KCC2 ouabain=0.014*;HEK293 Tl flux2=0.0096
Cc1ccc(CN2CCN(Cc3cccc4nccnc34)CC2CCO)cc1 (stereo not drawn)	.	-9	.	1	-0.32	-7	.
CCOC(=O)C1CCCN(C(=S)Nc2ccc(F)cc2)C1 (stereo not drawn)	2	-5	0.11	1	0.23	23*	0
Cc1cc(OC(=O)c2cccs2)ccc1C(C)C	33	-9	0.02	-4	-0.033	-11	.
CCOc1ccc(NS(=O)(=O)c2ccc(NS(=O)(=O)c3ccccc3)cc2)cc1	4	-7	-2	-9	.	2	.	KCC2 secondary=0.0079;KCC2 bumet counter=0.0063;KCC2 sec2=0.03;HEK293 Tl flux=0.0074;KCC2 ouabain=?;HEK293 Tl flux2=0.011
COc1ccc(-c2cc(O)cc(O)c2)cc1	-2	12	0.045	-4	0.79	35*	5
O=C(Nc1ccn(Cc2c(F)c(F)cc(F)c2F)n1)c1ccc(COc2ccccc2Cl)cc1	22	-4	.	-14	0.19	-16	.
Cn1nc(C(F)(F)F)cc1C(=O)Nc1ccc(Cl)cc1	.	0	.	0	0.38	-7	.	ROMK hit retest=0.082
O=C1C(CSCc2ccccc2)NC(=S)N1c1ccccc1 (stereo not drawn)	.	0	-0.058	-21	-0.15	30*	20*
Cc1cccc(N(C)S(=O)(=O)c2cccc3nsnc23)c1	6	-1	.	-18	-0.68	-3	.
O=[N+]([O-])c1c(NCCCO)cc(Sc2nc3ccccc3s2)c2nonc12	53	26	.	15	3.2*	17*	23*	KCC2 secondary=0.0064;KCC2 bumet counter=0.019*;KCC2 sec2=0.033;HEK293 Tl flux=0.013*;KCC2 ouabain=?;HEK293 Tl flux2=0.016*
C/C(=N/OC(=O)c1ccc(C)cc1)c1cccs1	55	-2	.	-4	.	16*	18*
COC(=O)c1ccc(N2C(=O)CC(N3CCN(c4ccccc4)CC3)C2=O)cc1 (stereo not drawn)	.	.	.	.	-0.6	21*	10
O=C(NN1C(=O)/C(=C/C=C/c2ccco2)SC1=S)c1ccccc1O	.	75*	.	-65	-3.3*	23*	15*	KCC2 secondary=0.0056;KCC2 bumet counter=?;KCC2 sec2=0.023*;HEK293 Tl flux=0.0073;KCC2 ouabain=?;HEK293 Tl flux2=0.011
COc1ccc(-c2nc3ccccc3[nH]2)cc1	71	-14	-0.0013	-9	0.068	-3	.
O=C(Nc1nnc(C2=COCCO2)o1)c1ccc(Cc2ccccc2)cc1	68*	-15	.	-19	7.3*	17*	5	KCC2 secondary=0.0067;KCC2 bumet counter=0.019*;KCC2 sec2=0.031;HEK293 Tl flux=0.016*;KCC2 ouabain=?;HEK293 Tl flux2=0.019*
Cc1ccc(NC2c3ncccc3C(=O)N2c2ccccc2C)cc1C (stereo not drawn)	3	94*	1.4	1	.	18*	24*
O=C(c1ccc(COCC(F)(F)F)o1)N1CCCC1	5	-10	0.13	-2	0.99	-3	.
C/C(=N\OC(=O)c1ccc(Cl)cc1)c1nccs1	8	-10	.	-4	.	34*	80*
SMILES	WT yeast gro inh	14-3-3 Bad inh	ROMK primary	p47phox inh	KCC2 mod	RBBP9 inhibitor	RBBP9 confirm	others
O=C(Cn1nc2n(c1=O)-c1ccccc1SC2)N/N=C/c1cccs1	.	-4	0.058	-9	-2.2	-13	.
O=C(CCn1c2c(c3ccccc31)CCCC2)NNC(=O)c1ccccc1C(=O)O	.	7	.	-2	1.2	-5	.	ROMK hit retest=0.079
Cc1[nH]c(=O)[nH]c(=O)c1S(=O)(=O)N1CCN(c2ccccc2F)CC1	-14	.	.	2	-0.71	7	.
COc1ccc(O)c(C=Nc2cc(NC(C)=O)c(Cl)cc2Cl)c1	5	-5	.	8	0.89	15*	4
CCC(=O)Oc1ccc(C/C(=N\O)c2ccc(O)cc2O)o1	-16	8	-1.6	-5	.	31*	52*
O=C1C2CC=CCC2C(=O)N1Cc1ccccc1 (stereo not drawn)	-13	-1	-0.2	-5	0.18	19*	9
O=C1c2cccc(OCC(=O)N3N=C(c4cccs4)CC3c3ccc(F)cc3)c2CCN1Cc1cccnc1 (stereo not drawn)	43	-5	.	-10	-1.6	3	.
C=CCOc1ccc(CNc2ccc3[nH]c(=O)[nH]c3c2)cc1OCC	-2	-10	0.4	-4	-0.41	18*	14*
Cc1ccc2nc(SCC(=O)Nc3cccc(S(=O)(=O)NC4=NCCCCC4)c3)[nH]c2c1	.	-1	.	-7	-1.4	-4	.
